The source made the active and inactive calls. No cut-off for these calls is given here.
Tests used:
[1] = target: Genome polyprotein (dengue virus type 2) (UniProt P29990); assay: Inhibition of DENV NS2B-NS3 protease assessed as fluorescence emission using benzoyl-Nle-Lys-Arg-Arg-AMC as substrate at 150 nM preincubated with enzyme for 60 min followed by substrate addition and measured for 15 min by fluorimetric assay
Outline: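 The substrate is cleaved to release fluorescent AMC, and fluorescence intensity is the read-out. Percent inhibition is taken from triplicate measurements at 150 nM compound.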

Genome polyprotein [2] = target: T1, Genome polyprotein (dengue virus type 2, UniProt P29990); assay: Inhibition of DENV NS2B-NS3 protease assessed as fluorescence emission using benzoyl-Nle-Lys-Arg-Arg-AMC as substrate preincubated with enzyme for 60 min followed by substrate addition and measured for 15 min by fluorimetric assay
Outline: (§1)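 Fluorometric protease assay reading the fluorescence of product released from benzoyl-Nle-Lys-Arg-Arg-AMC cleavage, with aprotinin as a positive control. Percent inhibition was taken from triplicate measurements at 150 nM inhibitor. IC50 values were determined by a similar method for selected compounds.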

Genome polyprotein [3] = target: T1, Genome polyprotein; assay: Inhibition of DENV2 NS2B-NS3 protease expressed in Escherichia coli assessed as fluorescence emission using Bz-nKRR-AMC as substrate by microplate reader assay; outline: as §1
Genome polyprotein [4] = target: T1, Genome polyprotein; assay: Binding affinity to DENV NS2B-NS3 protease assessed as inhibition constant using benzoyl-Nle-Lys-Arg-Arg-AMC as substrate incubated for 60 min by measuring fluorescence intensity
Outline: (§2)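 Time-dependent inactivation of DENV NS2B-NS3 protease was followed by fluorescence from cleavage of benzoyl-Nle-Lys-Arg-Arg-AMC at several inhibitor concentrations. kobs values were obtained at each concentration and plotted against inhibitor concentration to derive kinact, Ki and the second-order rate constant kinact/Ki.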

[5] = target: Genome polyprotein (dengue virus type 2) (UniProt P29990); assay: Inhibition of DENV NS2B-NS3 protease assessed as fluorescence emission using benzoyl-Nle-Lys-Arg-Arg-AMC as substrate at 1.4 to 16.7 uM by fluorimetric assay; details: dose 1.4-16.7 µM, time min <=60, TDE = time-dependent effect
[6] = target: Genome polyprotein (dengue virus type 2) (UniProt P29990); assay: Inhibition of DENV NS2B-NS3 protease assessed as inactivation constant using benzoyl-Nle-Lys-Arg-Arg-AMC as substrate incubated for 60 min by measuring fluorescence intensity; outline: as §2
[7] = target: Genome polyprotein (dengue virus type 2) (UniProt P29990); assay: Inhibition of DENV NS2B-NS3 protease assessed as ratio of Kinact/Ki using benzoyl-Nle-Lys-Arg-Arg-AMC as substrate incubated for 60 min by measuring fluorescence intensity; outline: as §2
BHK-21 [8] = assay: Cytoprotective activity against DENV infected hamster BHK-21 cells assessed as cell survival rate at 5 uM incubated for 5 days measured by CCK-8 assay; type: functional, cell-based; details: Mesocricetus auratus, time 5.0 day
Outline: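 BHK-21 cells are infected with DENV and treated with compound at 5 μM. Cell viability is read by CCK-8. Survival rate is compared against the virus-infection control.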

BHK-21 [9] = assay: Cytotoxicity against DENV infected hamster BHK-21 cells assessed as cell survival rate at 5 uM incubated for 5 days measured by CCK-8 assay; type: toxicity, cell-based, Mesocricetus auratus; details: bhk-21, 120 h, time 5 day

Structure (SMILES)	inhibition [1] [%]	further results
CC(C)(C)c1ccc(S(=O)(=O)n2nc(OC(=O)c3ccc(-c4ccccc4)cc3)cc2N)cc1	59.8	
Nc1cc(OC(=O)c2ccc([N+](=O)[O-])cc2)nn1S(=O)(=O)c1ccc(Cl)cc1	13.2	
Nc1ccc(C(=O)Oc2cc(N)n(S(=O)(=O)c3ccc(Oc4ccccc4)cc3)n2)cc1	100	IC50 (Genome polyprotein [2]): 9 nM
Nc1cc(OC(=O)c2ccc(-c3ccccc3)cc2)nn1S(=O)(=O)c1ccc(C(F)(F)F)cc1	41.2	
COc1ccc(S(=O)(=O)n2nc(OC(=O)c3ccc(-c4ccccc4)cc3)cc2N)cc1	59.7	IC50 (Genome polyprotein [3]): 500 nM; Ki (Genome polyprotein [4]): 7250 nM; inhibition [5]: Tde; IC50 (Genome polyprotein [2]): 500 nM; Kinact [6]: 1.13 10^-3/s; Ratio [7]: 156
Nc1ccc(C(=O)Oc2cc(N)n(S(=O)(=O)c3ccc(C(F)(F)F)cc3)n2)cc1	52.6	
COc1ccc(C(=O)Oc2cc(N)n(S(=O)(=O)c3ccc(Oc4ccccc4)cc3)n2)cc1	76.7	
Nc1cc(OC(=O)c2ccc(-c3ccccc3)cc2)nn1S(=O)(=O)c1ccc(Oc2ccccc2)cc1	95	
Nc1cc(OC(=O)c2ccc([N+](=O)[O-])cc2)nn1S(=O)(=O)c1ccc(Oc2ccccc2)cc1	64.3	
Nc1ccc(C(=O)Oc2cc(N)n(S(=O)(=O)c3ccc(Cl)cc3)n2)cc1	85.6	
COc1ccc(S(=O)(=O)n2nc(OC(=O)c3ccc(N)cc3)cc2N)cc1	68.5	
Nc1cc(OC(=O)c2ccc(-c3ccccc3)cc2)nn1S(=O)(=O)c1ccccc1	100	IC50 (Genome polyprotein [2]): 12 nM
Nc1ccc(C(=O)Oc2cc(N)n(S(=O)(=O)c3ccc(Br)cc3)n2)cc1	100	IC50 (Genome polyprotein [2]): 74 nM
CCOc1ccc(S(=O)(=O)n2nc(OC(=O)c3ccc(N)cc3)cc2N)cc1	71.9	
COc1ccc(C(=O)Oc2cc(N)n(S(=O)(=O)c3ccc(C(F)(F)F)cc3)n2)cc1	16.1	
CCOc1ccc(S(=O)(=O)n2nc(OC(=O)c3ccc(OC)cc3)cc2N)cc1	43.6	
CCOc1ccc(S(=O)(=O)n2nc(OC(=O)c3ccc(C)cc3)cc2N)cc1	42.1	
Nc1ccc(C(=O)Oc2cc(N)n(S(=O)(=O)c3ccc(F)cc3)n2)cc1	87.8	
Cc1ccc(C(=O)Oc2cc(N)n(S(=O)(=O)c3ccc(Oc4ccccc4)cc3)n2)cc1	81	
CCOc1ccc(S(=O)(=O)n2nc(OC(=O)c3ccc(-c4ccccc4)cc3)cc2N)cc1	100	Ki (Genome polyprotein [4]): 665 nM; inhibition [5]: Tde; IC50 (Genome polyprotein [2]): 6 nM; Kinact [6]: 1.05 10^-3/s; Activity (BHK-21 [8]): Active; Activity (BHK-21 [9]): Non-Toxic; Ratio [7]: 1580
Nc1cc(OC(=O)c2ccc([N+](=O)[O-])cc2)nn1S(=O)(=O)c1ccc(C(F)(F)F)cc1	22	
Nc1cc(OC(=O)c2ccc([N+](=O)[O-])cc2)nn1S(=O)(=O)c1ccccc1	27.3	
Nc1ccc(C(=O)Oc2cc(N)n(S(=O)(=O)c3ccccc3)n2)cc1	76.4	
CCOc1ccc(S(=O)(=O)n2nc(OC(=O)c3ccc([N+](=O)[O-])cc3)cc2N)cc1	32.6	
CC(C)(C)c1ccc(S(=O)(=O)n2nc(OC(=O)c3ccc(N)cc3)cc2N)cc1	88.1	
Cc1ccc(C(=O)Oc2cc(N)n(S(=O)(=O)c3ccc(C(F)(F)F)cc3)n2)cc1	19.3	
Nc1cc(OC(=O)c2ccc([N+](=O)[O-])cc2)nn1S(=O)(=O)c1ccc(Br)cc1	17.3	
CC(C)(C)c1ccc(S(=O)(=O)n2nc(OC(=O)c3ccc([N+](=O)[O-])cc3)cc2N)cc1	20.4	
